From ChEMBL document CHEMBL4513216, “Probing the Open Global Health Chemical Diversity Library for Multistage-Active Starting Points for Next-Generation Antimalarials” (ACS Infect Dis, 2020)

Assay: Toxicity liver stage against HepG2, at 10uM
Assay type: cell-based
Parameters: test concentration 10 uM, cell line HepG2-A16-CD81EGFP
Conditions: human, HepG2-A16-CD81EGFP cells; read-out: INHIBITION
Method in brief: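 Uninfected HepG2-A16-CD81EGFP cells, 3 × 10^3 per well, 1536-well, plated on prespotted compound at 10 μM final, parasite-free screening media added to match infected plates; puromycin 10 μM positive, DMSO 0.5% negative; run in parallel with 48 h PbLuc assay at 37 °C, 5% CO2; viability by CellTiter-Glo luminescence, normalized to controls.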

| Compound | cytotoxicity at 10 µM [%] |
| --- | --- |
| O=C(c1ccsc1)N1CCc2c(CNc3ncccn3)n[nH]c2C1 | -16.7 |
| CN(C)S(=O)(=O)N1CCCCCC1c1cc(-c2ccc(F)cc2)no1 (centres undefined) | 10.6 |
| N#CC1(NC(=O)COc2cc(Cl)cc(Cl)c2)CCSC1 (centres undefined) | 7.95 |
| COC(=O)CC1CCCCN1CC(=O)NCCc1ccc(F)cc1 (centres undefined) | -8.61 |
| Cc1ccnc(C(NC(=O)c2oc(C)nc2C)C2CC2)n1 (centres undefined) | -0.392 |
| O=c1oc(-c2ccccc2)nn1CN1CCC(N2CCCCC2)CC1 | 6.64 |
| CCN(Cc1ccccc1)C(=O)CN1CCCCC1Cn1cncn1 (centres undefined) | 7.15 |
| CC(CN1CCCC1=O)NC(=O)c1cc(Cl)c2c(c1)OCO2 (centres undefined) | -10.4 |
| CC(C)c1cnc(CN(C)C2CCN(CCS(C)(=O)=O)C2)o1 (centres undefined) | 0.528 |
| CC(CC#N)N(C)Cc1ccccc1Cl (centres undefined) | -8.67 |
| CC(C)OCCC(=O)Nc1cc(C(=O)N(C)C(C)C)ccc1Cl | -3.79 |
| CC(=O)N(Cc1ccc(NCc2cnn(C(C)(C)C)c2)cc1)C(C)C | -3.44 |
| FC(F)(F)c1cccc(C2(CNCc3ccncc3)CCOCC2)c1 | -6.98 |
| O=C(c1cccc(NCCO)c1)N1CCOCC1 | -11 |
| Cc1noc([C@]23COC[C@H]2CN(C(=O)Cc2ccsc2)C3)n1 | -95.9 |
| CCOCC(=O)N1CCC2(CC1)CC(c1ccccc1)CO2 (centres undefined) | -113 |
| O=C(Cc1ccco1)N1C[C@H]2CCC[C@@]2(COCc2cccnc2)C1 | -115 |
| COCCNC(=O)[C@H]1CO[C@H]2CCN(Cc3cccs3)C[C@H]2C1 | -108 |
| O=C(CNCc1ccccc1Cn1cccn1)Nc1cnccn1 | 8.11 |
| Cc1cccc(CN2CCN(C(=O)N(C)C)[C@@H]3CS(=O)(=O)C[C@@H]32)n1 | 0.00559 |
| Cn1cc(CN(CC2(O)CCNC2)C2CCCCC2)cn1 (centres undefined) | 17.8 |
| CC(C)c1nc(CCN(C)c2nccc(N3CCCC(O)C3)n2)no1 (centres undefined) | -12 |

| Compound | cytotoxicity at 10 µM [%] |
| --- | --- |
| CCn1c(C2CCCNC2)nn(Cc2ccc(C(=O)NC)o2)c1=O (centres undefined) | 8.25 |
| Cc1nccn1-c1ccc(N2CCC(NC(C)CC(C)C)CC2)cc1 (centres undefined) | 1.71 |
| COc1cccc2c1OCCCN(c1nc3c(c(=O)[nH]1)CCNCC3)C2 | -5.24 |
| COc1ccc(-c2n[nH]cc2CN(C)CCC2CCOCC2)cc1F | -6.57 |
| CCN(CC)S(=O)(=O)c1ccc(NC(=O)C(C)(C)C)cc1 | 9.22 |
| COCc1nc(CNC2CCSC2)no1 (centres undefined) | -1.37 |
| C=Cc1cccc(CN2CCCn3nc(CNS(C)(=O)=O)cc3C2)c1 | 3.15 |
| CCNC(=O)CCN1CCC(c2cc(N3CCOCC3)nc(C)n2)CC1 | -10.8 |
| Cc1ccc2c(c1)c(CNC(=O)C1CC(=O)N(C3CCCC3)C1)nn2C (centres undefined) | -19.9 |
| Cc1cc(C)n(CC(=O)N(C)Cc2csc(-c3cccs3)n2)c(=O)n1 | 32.2 |
| COc1cccc(N2CCN(Cc3ccc(NC(C)=O)cc3)CC2=O)c1 | -15.4 |
| CC(C)n1cc(CN2CCCN(C(=O)C(C)n3cccn3)CC2)cn1 (centres undefined) | -17.9 |
| Cc1nn(C)c(Cl)c1C1CCCN1C(=O)c1ccncc1 (centres undefined) | -11.2 |
| CN1CCN(c2cc(CNC(=O)c3ccc(Cl)o3)ccn2)CC1 | -9.69 |
| Cc1cnc(CNC(=O)N(CCCO)C2CCc3ccccc32)s1 (centres undefined) | -17.2 |
| CCCOc1cc(C)ccc1NC(=O)N(C)Cc1cnn(C)c1 | -11.1 |
| NC(=O)N1CCC(C(=O)NCc2nncn2-c2ccccc2)CC1 | -18.7 |
| Cc1nc(C)n(C2CCCN(C(=O)c3ncoc3C(C)C)C2)n1 (centres undefined) | -17 |
| Fc1cnc(N2CCO[C@H]3[C@H](OCC4CCOCC4)CC[C@@H]32)nc1 | 10.7 |
| Cc1nc(N2CCOCC2)nc2c1CCN(Cc1nccn1C)CC2 | -125 |
| CS(=O)(=O)N1CC[C@H]2OCC[C@@]2(C(=O)NCCc2ccccn2)C1 | -101 |
| CS(=O)(=O)NC[C@]12COC[C@H]1CN(Cc1ccc3c(c1)OCO3)C2 | -106 |
